# Compound activity deposited in PubChem by several laboratories.
# Only a selection was taken, and hits are over-represented in it overall.
# p-CIP stab down = lowers stability of the mouse p/CIP coactivator protein; Q05BA5; AID 1984; actives 0.01% (n = 290,000); F442A p/CIP-EGFP cells, EGFP fluorescence, 16 h; decrease of EGFP signal, % at 10 µM;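 active = EGFP signal decrease of at least 30% at 10 µM or well 3 SD below plate mean, unless failing retest; inactive = the rest, including hits failing retest or dose response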
# B2AR ag = agonists of human beta-2 adrenergic receptor inducing internalization; AID 504454; Am2.2-beta2AR cells, FAP receptor internalization, flow cytometry; actives 0.43% (n = 340,000); P07550; response, % (test concentration not listed);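 active = response above a set limit, near 3 SD of response in nonfluorescent compounds, cut at about 42% in these data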
# Target sequence (P07550 whole entry, looked up): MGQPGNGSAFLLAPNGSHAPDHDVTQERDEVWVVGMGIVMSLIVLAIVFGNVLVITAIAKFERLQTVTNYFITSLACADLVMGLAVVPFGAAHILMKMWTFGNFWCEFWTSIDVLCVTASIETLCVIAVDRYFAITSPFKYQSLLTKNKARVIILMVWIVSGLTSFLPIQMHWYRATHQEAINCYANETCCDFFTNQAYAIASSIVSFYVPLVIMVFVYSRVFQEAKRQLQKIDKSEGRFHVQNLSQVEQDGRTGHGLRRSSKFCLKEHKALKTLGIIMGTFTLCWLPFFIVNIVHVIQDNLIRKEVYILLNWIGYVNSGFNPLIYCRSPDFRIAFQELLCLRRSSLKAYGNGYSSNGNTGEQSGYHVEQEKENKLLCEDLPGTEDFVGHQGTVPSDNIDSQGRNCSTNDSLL
# UPR CHOP act = apoptotic UPR (CHOP) activation | CHO-CHOP luciferase reporter, luminescence; percent of tunicamycin response over DMSO baseline | actives 0.34% (n = 330,000) | activation, % at 10 µM;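 active = at 10 µM dose, activation of 40% or more, normalized to positive control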
#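 Assay system: CHO-CHOP cells, stable luciferase reporter of PERK-eIF2a-CHOP signalling / Buffer or medium: F12 plus 10% serum / Compound dosing: one dose, 10 µM in 0.5% DMSO / Times: 6 h compound treatment, 37 °C / Technique: luciferase luminescence / Read-out: % reporter activation, DMSO baseline versus tunicamycin full activation / Benchmarks: tunicamycin and DMSO controls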
# CHOP inhibitor = inhibitors of CHOP induction in ER stress response; CHO-K1 CHOP-promoter luciferase, tunicamycin-induced, 15-18 h; inhibition, % at 10 µM; actives 3.8% (n = 220,000);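 active = compounds that reduced the stress-induced luciferase reporter signal by more than about 70% of percent inhibition, limit read from the data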
# XBP1 UPR activ = activators of adaptive arm of unfolded protein response (XBP1); CHO-XBP1 luciferase reporter, IRE1-XBP1 UPR activation, luminescence; percent of tunicamycin response, DMSO as zero; activation, % at 20 µM; actives 0.33% (n = 330,000);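 active = versus positive control, 20 µM dose yields 30% or more activation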
#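 Material: CHO-XBP1 cells stably carrying IRE1-XBP1-driven luciferase reporter / Amount: 1000 cells per well / Compound: 20 µM, 1% DMSO / Times: 6 h treatment, 37 °C / Detection: luciferase luminescence / Measure: % activation of reporter signal versus tunicamycin and DMSO controls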
# Dynein transport = blocks dynein driven cargo transport along microtubules. 3617.4 mouse cells, GR-EGFP nuclear translocation imaging; test concentration mostly 20 µM; stimulated with dexamethasone, 1 µM; hits give low values. z-score, hits read low. actives 0.47% (n = 220,000). AID 1381;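 active = plate z-score of nuclear minus cytoplasmic receptor signal below a set negative limit, without overly bright fluorescence or cell loss, cut at about -3.5 in these data, passing the limit was not always enough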;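 also: z-score of nuclear minus cytoplasmic ring GR-EGFP intensity difference per well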
#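 medium = tetracycline-free induction medium containing charcoal-stripped FBS | also added = 1.0 µM final dexamethasone stimulus | schedule = 48 h induction, 1 h compound, 30 min dex at 37 °C | technique = fixed, Hoechst-stained cells imaged at 10x for EGFP | measure = GR-EGFP nuclear translocation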
# Dynein inh conf = dynein cargo transport inhibition, confirmation. AID 463116. shares compounds with Dynein transport. calls only at 20 µM. actives 69% (n = 1,000). 3617.4 GR-EGFP nuclear translocation imaging, dexamethasone-induced;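 active = inhibition of receptor movement into the nucleus at or above a set limit in both runs, with normal cell brightness and cell count; inconclusive = limit reached in only one run, brightness and count normal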;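 also: dexamethasone at 1 µM final in well for 30 min; nuclear minus cytoplasmic GR-EGFP mean intensity difference in channel 2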
# A number is an active result; n = inactive; u = inconclusive; x = no result given; + = active, no number.
SMILES,p-CIP stab down,B2AR ag,UPR CHOP act,CHOP inhibitor,XBP1 UPR activ,Dynein transport,Dynein inh conf
COc1ccc(-n2nc(C(=O)c3cccs3)cc(-c3nc4ccccc4[nH]3)c2=N)cc1,n,n,n,n,n,n,n
CC(=O)n1cc(N(C(=O)CCl)c2ccccc2)c2ccccc21,n,n,n,107,n,-4.5,+
Cc1onc(-c2ccccc2)c1-c1nc2cc(Cl)ccc2c(=O)o1,n,n,n,n,n,-3.8,+
CC(Sc1ccccc1)C(=O)NCC(c1ccco1)N1CCCCC1 (stereo unspecified),x,n,n,x,n,x,x
O=C(CCN1Cc2ccccc2C1)c1ccc2c(c1)OCCO2,n,n,n,n,n,-3.6,u
CC1=Nc2ccccc2/C1=C/c1nc(-c2ccc(C)s2)oc1O,n,n,n,n,n,n,u
Nc1c(C(=O)C2CC2)sc2nc(-c3cccs3)cc(C(F)(F)F)c12,n,n,n,n,n,n,n
COCC(=O)N1CCC(Oc2ccc(C(=O)N(C)CCCC3CCCC3)cc2)CC1,n,n,n,x,n,x,x
O=C(CCl)c1ccc2c(c1)CCN2C(=O)C1CC1,n,x,n,109,n,-4.8,+
CCOc1ccc(CCNC(=O)CSc2cc(=O)n(C)c3cc(Cl)ccc23)cc1OCC,n,n,n,n,n,n,x
CN(C(=O)c1cccc(NC(=O)Cc2cccc(NC(=O)C3CCN(C(=O)C4CCCC4)CC3)c2)c1)C1CCC1,x,n,x,x,x,x,x
N#C/C(=C/c1ccc(N2CCOCC2)o1)c1ccc(Cl)cc1,n,n,x,n,x,n,n
CC1CCCCN1C(=O)COC(=O)/C=C/c1ccc2ccccc2n1 (stereo unspecified),n,n,n,n,n,n,x
Cn1nnnc1SC1CC(=O)N(c2ccccc2)C1=O (stereo unspecified),n,n,n,n,n,-4.6,+
Cc1nn(C)c(C(=O)Sc2cccc(Cl)c2)c1[N+](=O)[O-],n,n,n,n,n,-3.9,+
COc1ccc(C2CC(c3ccc(C(F)(F)F)cc3)=NN2c2ccc(S(N)(=O)=O)cc2)cc1 (stereo unspecified),x,n,n,x,n,x,x
CCCCc1ccc(/C=C2\C(=O)c3ccccc3C(O)=C2C(=O)OCC)cc1,n,x,n,n,n,-4.2,+
CCCCCCCCCCCCC/C=C/C(O)C(N)CO (stereo unspecified),x,x,x,n,x,x,x
O=C(Cn1c(=O)[nH]c2ccccc2c1=O)N1CCN(c2cccc(Cl)c2)CC1,n,n,n,n,n,n,x
COc1ccc(-n2nc(C(=O)NCC(=O)NCc3ccccc3OC)c3ccccc3c2=O)c(OC)c1,n,n,n,n,n,n,x
O=C(CCCOc1ccc(Cl)cc1Cl)N/N=C/c1cccc([N+](=O)[O-])c1,n,n,n,76,n,n,x
COC(=O)c1ccc(COc2ccccc2/C=C(\C#N)C(=O)Nc2ccccc2C)cc1,n,n,n,n,n,n,x
COc1cc2c(cc1OC)CN(CCC(=O)c1ccc(Br)cc1)CC2,n,n,n,n,n,-4.1,u
C[N+](C)(C)CCO,x,x,x,n,x,x,x
O=[N+]([O-])c1ccc(C2=NN(c3ccccc3)C(c3ccco3)C2)cc1 (stereo unspecified),n,n,x,n,x,n,n
SMILES,p-CIP stab down,B2AR ag,UPR CHOP act,CHOP inhibitor,XBP1 UPR activ,Dynein transport,Dynein inh conf
CS(=O)(=O)c1sc(C#N)c2c1C(=O)CC(c1ccccc1)C2 (stereo unspecified),n,106,n,107,n,-3.8,u
CCN(C(=O)c1cc2c(=O)[nH]c3ccc(C)cc3c2s1)c1ccccc1C,n,n,n,96,n,n,x
CC(C)(C)c1csc(NC(=O)Cc2cccs2)n1,n,n,n,n,n,n,x
CC1=CC(=O)C(C(C)C)=C/C1=N/OS(=O)(=O)c1ccccc1,n,n,n,106,n,-4.2,n
Cc1ccc(N2C(=N)/C(=C3/Nc4ccccc4S3)C(c3ccccc3)C2=O)cc1 (stereo unspecified),n,n,x,n,x,-3.6,+
CCN(CC)c1ccc(/C=N/n2c(C)nc3ccccc3c2=O)cc1,n,n,n,x,n,x,x
COc1cc(C(=O)Sc2ccc(C)cc2)cc(OC)c1OC,n,n,n,82,n,-4.4,+
COCCCn1c(O)c(/C=C2\N=C(C#N)C(=Nc3ccc(C)cc3)O2)sc1=S,n,n,n,n,n,n,+
Cc1ccc(NC(=O)CS(=O)CC(=O)Nc2ccc3c(c2)OCO3)cc1Cl (stereo unspecified),n,n,n,n,n,n,x
O=C(c1ccco1)N(Cc1cccc([N+](=O)[O-])c1)c1ccc(Br)cc1,n,n,n,n,n,n,x
O=C(Cc1cccs1)Nc1cccc(-c2nc3ccccc3o2)c1,n,n,n,90.5,n,n,x
O=C(Nc1ccc(N2CCN(C(=O)c3ccc(Cl)cc3)CC2)cc1)c1ccc([N+](=O)[O-])o1,n,n,x,n,x,-4.9,+
COc1ccc(CN=Cc2[nH]c3ccc(Br)c(Cl)c3c2O)cc1,n,n,n,n,n,-5,+
CCCC(=O)N1CCN(c2ccc(NC(=O)c3ccc([N+](=O)[O-])o3)cc2)CC1,n,n,x,n,x,-4.1,+
O=C(OCCN1C(=O)c2cccc3c(N4CCOCC4)ccc(c23)C1=O)c1cccc(Cl)c1,n,x,x,n,x,n,u
CCN(C(=O)c1cc2c(=O)[nH]c3ccc(C)cc3c2s1)c1ccccc1F,n,n,n,n,n,n,x
Cc1ccccc1-c1nnc(SCC(=O)Nc2cccnc2Cl)o1,x,n,n,x,n,x,x
O=C1NC[C@@H](Cc2ccc(O)cc2)N(CCc2cccc3ccccc23)C1=O,n,n,n,n,n,n,x
CC1CC(C)(C)Nc2ccc(N=O)cc21 (stereo unspecified),n,n,x,96,x,-4,+
CCOC(=O)c1sc(NC(=O)CSc2nc(C)cc(C)n2)c(C#N)c1C,n,n,n,n,n,n,x
Cc1cccn2c(=O)c(C=O)c(Cl)nc12,n,n,n,n,n,-5.9,+
CCC(=O)NNC(=S)NC(=O)c1ccc(C)cc1,n,n,n,n,n,n,x
COc1ccc(C(=O)N(C)CC(=O)Nc2cccc(F)c2)cc1S(=O)(=O)NC1CCCC1,x,n,n,x,n,x,x
CC(=O)Nc1sc(/C(C#N)=C/c2ccc(Cl)c(Cl)c2)nc1-c1ccc(C)cc1,n,n,x,n,x,-5.9,+
COCCCNc1c2c3c(cccc3[nH]c1=O)C(=O)c1ccccc1-2,n,n,n,n,n,-4.9,+
CCOc1ccc(CCNC(=O)COC(=O)c2cc(OC)c(OC)cc2[N+](=O)[O-])cc1OCC,x,n,n,x,n,x,x
COC(=O)c1scc(C)c1NC(=O)CC1NCCNC1=O (stereo unspecified),n,n,n,n,n,n,x
O=C(CSCc1cccc(Cl)c1)N1CCN(Cc2ccc3c(c2)OCO3)CC1,n,n,n,n,n,n,x
CCN(CC)C(=S)Nc1c(C)n(C)n(-c2ccccc2)c1=O,n,n,n,n,n,n,x
